Test results from PMC4927891 (Journal of Alzheimer's Disease, 2015).
Peptide text beside a SMILES is read from it.

Key:
Assay type in all cases: biochemical
[1] = molecular target: CDK5/p35 (Homo sapiens, UniProt Q00535); assay: Radiometric protein kinase assay, CDK5/p35 phosphotransferase activity; settings: for % Activity Change 1 μM: peptide 1 μM; for % Activity Change 1 μM / % Activity Change 10 μM / % Activity Change 50 μM / % Activity Change 100 μM / % Activity Change 250 μM / % Activity Change 500 μM: duplicate; for % Activity Change 10 μM: peptide 10 μM; for % Activity Change 50 μM: peptide 50 μM; for % Activity Change 500 μM: peptide 500 μM
Sequence of CDK5/p35 (Q00535 whole entry): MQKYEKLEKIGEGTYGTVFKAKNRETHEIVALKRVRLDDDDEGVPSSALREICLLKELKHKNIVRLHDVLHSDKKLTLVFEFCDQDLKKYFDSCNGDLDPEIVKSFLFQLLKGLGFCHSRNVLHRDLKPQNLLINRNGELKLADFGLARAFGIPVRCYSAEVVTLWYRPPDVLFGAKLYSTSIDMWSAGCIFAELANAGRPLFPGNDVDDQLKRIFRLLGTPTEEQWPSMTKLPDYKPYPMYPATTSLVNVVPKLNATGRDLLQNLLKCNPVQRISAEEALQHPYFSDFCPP

[2] = molecular target: ERK1 (Homo sapiens, UniProt P27361); assay: Radiometric protein kinase assay, ERK1 phosphotransferase activity; settings: for % Activity Change 1 μM: peptide 1 μM; for % Activity Change 10 μM: peptide 10 μM; for % Activity Change 50 μM: peptide 50 μM; for ERK1 activity inhibited by % compared to control / % Activity Change 500 μM: peptide 500 μM
Sequence of ERK1 (P27361 whole entry, species assumed): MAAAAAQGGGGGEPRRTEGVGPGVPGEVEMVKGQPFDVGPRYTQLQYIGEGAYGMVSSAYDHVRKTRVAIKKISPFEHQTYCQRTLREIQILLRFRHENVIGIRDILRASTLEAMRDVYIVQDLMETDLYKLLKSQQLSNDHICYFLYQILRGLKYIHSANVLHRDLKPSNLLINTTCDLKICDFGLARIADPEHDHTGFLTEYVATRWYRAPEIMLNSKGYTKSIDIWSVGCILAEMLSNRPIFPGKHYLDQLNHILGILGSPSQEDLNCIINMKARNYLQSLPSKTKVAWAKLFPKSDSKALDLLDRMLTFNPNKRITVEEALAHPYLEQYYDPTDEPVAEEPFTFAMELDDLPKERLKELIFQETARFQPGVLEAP
Method in brief: (§1)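 Reaction is started with [γ-33P]ATP (250 μM stock, 0.8 μCi), with peptide at six levels (1–500 μM) or 10% DMSO. Run 30°C, 20 min, then spot onto P81 paper, wash in 1% phosphoric acid and scintillation count. Substrate-free blank is subtracted. Duplicates, repeated twice.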

[3] = molecular target: CDK5/p25 (Homo sapiens, UniProt Q00535); assay: Radiometric protein kinase assay, CDK5/p25 phosphotransferase activity; settings: for % Activity Change 1 μM: peptide 1 μM, negative = inhibition; for % Activity Change 1 μM / % Activity Change 10 μM / % Activity Change 50 μM / % Activity Change 100 μM / % Activity Change 250 μM / % Activity Change 500 μM: vs control without inhibitor, duplicate; for % Activity Change 10 μM: peptide 10 μM; for % Activity Change 50 μM: peptide 50 μM; for % Activity Change 500 μM: peptide 500 μM
Sequence of CDK5/p25 (Q00535 whole entry): as the sequence (Q00535 whole entry) above
Method in brief: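 GST-tagged CDK5/p25 co-expressed in Sf9 cells via baculovirus, 15 nM final, with calf thymus histone H1 (1 mg/ml final) in MOPS pH 7.2 buffer with MgCl2, EGTA, EDTA, DTT. Reaction started with [γ-33P]ATP (250 μM stock, 0.8 μCi) and run 20 min at 30°C. Products were spotted on P81 paper, washed in 1% phosphoric acid and scintillation-counted. No-substrate blank was subtracted. Peptide tested 1–500 μM against 10% DMSO control, two experiments in duplicate.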

[4] = molecular target: GSK3β (Homo sapiens, UniProt P49841); assay: Radiometric protein kinase assay, GSK3β phosphotransferase activity; settings: for % Activity Change 1 μM: peptide 1 μM, positive = activation; for % Activity Change 10 μM: peptide 10 μM; for % Activity Change 50 μM: peptide 50 μM; for GSK3β phosphotransferase activity activated by % compared to control / % Activity Change 500 μM: peptide 500 μM
Sequence of GSK3β (P49841 whole entry, species assumed): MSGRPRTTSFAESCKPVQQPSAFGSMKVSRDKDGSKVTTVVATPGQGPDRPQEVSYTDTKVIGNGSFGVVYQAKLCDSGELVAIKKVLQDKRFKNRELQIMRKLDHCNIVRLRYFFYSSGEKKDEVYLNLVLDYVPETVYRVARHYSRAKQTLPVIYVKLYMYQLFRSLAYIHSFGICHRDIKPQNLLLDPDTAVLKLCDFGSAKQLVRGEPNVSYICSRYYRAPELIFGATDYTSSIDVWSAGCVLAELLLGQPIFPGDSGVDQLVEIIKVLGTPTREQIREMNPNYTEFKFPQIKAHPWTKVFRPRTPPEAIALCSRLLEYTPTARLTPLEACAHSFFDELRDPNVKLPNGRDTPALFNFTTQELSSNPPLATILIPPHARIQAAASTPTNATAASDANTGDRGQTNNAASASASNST
Method in brief: as §1

Structure (SMILES) | IC50 [1] [µM] | % Activity Change 1 μM [1] | % Activity Change 10 μM [1] | % Activity Change 50 μM [1] | % Activity Change 100 μM ([1]; peptide 100 μM) | % Activity Change 250 μM ([1]; peptide 250 μM) | % Activity Change 500 μM [1] | % Activity Change 1 μM ([2]; duplicate) [%] | % Activity Change 10 μM ([2]; duplicate) [%] | % Activity Change 50 μM ([2]; duplicate) | ERK1 activity inhibited by % compared to control [2] [%] | % Activity Change 500 μM ([2]; duplicate) | IC50 [3] [µM] | % Activity Change 1 μM [3] [%] | % Activity Change 10 μM [3] | % Activity Change 50 μM [3] | % Activity Change 100 μM ([3]; peptide 100 μM) | % Activity Change 250 μM ([3]; peptide 250 μM) | % Activity Change 500 μM [3] | % Activity Change 1 μM ([4]; duplicate) | other results
CC[C@H](C)[C@H](NC(=O)[C@H](CCC(N)=O)NC(=O)[C@@H](NC(=O)[C@H](CCSC)NC(=O)[C@H](CCCCN)NC(=O)[C@H](CO)NC(=O)[C@@H](NC(=O)[C@H](CCSC)NC(=O)[C@H](CC(C)C)NC(=O)[C@H](CC(N)=O)NC(=O)[C@@H](NC(=O)[C@@H](NC(=O)[C@H](CO)NC(=O)[C@H](CC(C)C)NC(=O)[C@H](C)NC(=O)[C@H](CCCNC(=N)N)NC(=O)[C@H](CCC(=O)O)NC(=O)[C@H](Cc1ccc(O)cc1)NC(=O)[C@H](Cc1ccccc1)NC(=O)[C@H](C)NC(=O)[C@H](CC(N)=O)NC(=O)[C@@H](N)CCCCN)[C@@H](C)CC)[C@@H](C)CC)[C@@H](C)O)C(C)C)C(=O)N[C@@H](CC(N)=O)C(=O)N[C@H](C(=O)O)C(C)C [p5-MT] (H-KNAFYERALSIINLMTSKMVQINV-OH) | 83 | –3% | –14% | –35% | –57% | –73% | –84% | 1 | 0 | –2% | 54 | –54% | 119 | 2 | –8% | –22% | –46% | –73% | –85% | –1% | CDK5/p35 phosphotransferase activity inhibited by % compared to control ([1]; peptide 100 μM): 57%; IC50 [2]: 425 µM; % Activity Change 250 μM ([2]; peptide 250 μM, duplicate): –35%; CDK5/p25 phosphotransferase activity inhibited by % compared to control ([3]; peptide 100 μM): 46%; % Activity Change 10 μM ([4]; duplicate): 3%; % Activity Change 50 μM ([4]; duplicate): 6%; GSK3β phosphotransferase activity activated by % compared to control [4]: 40%; % Activity Change 500 μM ([4]; duplicate): 40%
CC[C@H](C)[C@H](NC(=O)[C@H](CCC(N)=O)NC(=O)[C@H](CC(C)C)NC(=O)[C@H](CCSC)NC(=O)[C@H](CCCCN)NC(=O)[C@H](CO)NC(=O)[C@H](CO)NC(=O)[C@H](CCSC)NC(=O)[C@H](CC(C)C)NC(=O)[C@H](CC(N)=O)NC(=O)[C@@H](NC(=O)[C@@H](NC(=O)[C@H](CO)NC(=O)[C@H](CC(C)C)NC(=O)[C@H](CS)NC(=O)[C@H](CCCNC(=N)N)NC(=O)[C@H](CC(=O)O)NC(=O)[C@H](Cc1c[nH]c2ccccc12)NC(=O)[C@H](Cc1ccccc1)NC(=O)[C@H](C)NC(=O)[C@H](CCC(=O)O)NC(=O)[C@@H](N)CCCCN)C(C)C)[C@@H](C)CC)C(=O)N[C@@H](CC(N)=O)C(=O)N[C@@H](C)C(=O)O [p5-WT] (H-KEAFWDRCLSVINLMSSKMLQINA-OH) | 217 | 2% | –2% | –10% | –29% | –53% | –76% | 0 | 0 | –3% | 25 | –25% | 169 | 0 | –13% | –20% | –41% | –59% | –72% | –3% | CDK5/p35 activity inhibited by % compared to control ([1]; peptide 250 μM): 53%; % Activity Change 100 μM ([2]; peptide 100 μM, duplicate): –6%; % CFC (percent change from control) ([3]; 79-peptide scan, relative to p5-WT peptide (#1), negative = greater inhibition): 0%; CDK5/p25 phosphotransferase activity inhibited by % compared to control ([3]; peptide 250 μM): 59%; % Activity Change 10 μM ([4]; duplicate): –1%; % Activity Change 50 μM ([4]; duplicate): 0%; % Activity Change 100 μM ([4]; peptide 100 μM, duplicate): 8%; GSK3β phosphotransferase activity activated by % compared to control [4]: 24%; % Activity Change 500 μM ([4]; duplicate): 24%
